Common to all, as to format: functional, cell-based
For assay [1], the system named is BL13/0. The assay is described as follows: In vitro cytotoxicity was determined by using cultures of human bladder (BL13/0) cancer cells by SRB assay. The gist of the method: (§1)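 Cells grown in RPMI 1640/10% FCS under 7.5% CO2, 5% O2. Seeded at 5000 cells/well for 24 h, then given complexes (saline stock diluted in medium) at final 0–200 μM for 96 h. Fixed in cold 10% TCA 30 min at 4 °C, stained with 0.4% SRB in 1% acetic acid 15 min, dye solubilized in 10 mM Tris, A570. Percent of control from 4 or 6 replicates; IR50 read from curves.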
(In SRB staining, fixed cells bind dye roughly in proportion to their protein.)

Assay [2] relates to PC-9. In words: In vitro cytotoxicity was determined by using cultures of human lung (PC9) cancer cells by MTT assay. The gist of the method: (§2)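 Monolayers in RPMI 1640 with 10% FCS, 37 °C, 7.5% CO2/5% O2/85% N2. Trypsinized, 5000 cells/well, 24 h preincubation. Complexes in 0.9% NaCl saline, final 0–200 μM, 96 h exposure; washed. MTT 1 mg/mL in FCS-free medium, 4 h at 37 °C, formazan in 2-propanol, OD 570 nm. Viability % of untreated; 4 or 6 replicates; IR50 from dose-response curves.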
A general note: Tetrazolium assays rely on reduction of a dye to a coloured formazan, in cell work by metabolically active cells.

Assay [3] deals with PC-9. In words: In vitro cytotoxicity was determined by using cultures of human resistant lung (PC9cisR) cancer cells by SRB assay. The method in brief:
as §1

For assay [4], the system named is PC-9. In words: In vitro cytotoxicity was determined by using cultures of human lung (PC9) cancer cells by SRB assay. The gist of the method: as §1
For assay [5], the system named is DU-145. In words: In vitro cytotoxicity was determined by using cultures of human prostate (DU145) cancer cells by SRB assay. The gist of the method: as §1
Assay [6] relates to PC-9. In words: In vitro cytotoxicity was determined by using cultures of human resistant lung (PC9cisR) cancer cells by MTT assay. The gist of the method: as §2
For assay [7], the system named is BL13/0. In words: In vitro cytotoxicity was determined by using cultures of human bladder (BL13/0) cancer cells by MTT assay. The method in brief: as §2
The subject of assay [8] is DU-145. In words: In vitro cytotoxicity was determined by using cultures of human prostate (DU145) cancer cells by MTT assay. The method in brief:
as §2

For “8,8-platinumdichloro-(6R)-1,7-diazoniabicyclo[4.2.1]nonane”, the IC50 (in general, the concentration needed to halve the response being measured) is 7.2 µM in the assay with BL13/0 [1]; 5.9 µM with PC-9 [2]; 27.3 µM in the assay on PC-9 [3]; 11 µM in the assay with PC-9 [4]; 3.3 µM with DU-145 [5]; 16 µM in the assay with PC-9 [6]. The IC50 in the assay on BL13/0 [7] amounted to 1.3 µM; with DU-145 [8], 2.9 µM.
On to CISPLATIN, for which the IC50 was 9.5 µM in the assay with BL13/0 [1]; 1.4 µM in the assay on PC-9 [2]; above 17.5 µM in the assay on PC-9 [3]; 1 µM in the assay with DU-145 [5]; 11.7 µM with PC-9 [6]; 1.9 µM in the assay with BL13/0 [7]. In addition, the IC50 in the assay on DU-145 [8] is 1.8 µM.

The values above are taken from ChEMBL document CHEMBL1130319, “Preparation, DNA binding, and in vitro cytotoxicity of a pair of enantiomeric platinum(II) complexes, [(R)- and (S)-3-aminohexahydroazepine]dichloroplatinum(II). Crystal structure of the S enantiomer” (J Med Chem, 1997).
